# Assay results published in ChEMBL document CHEMBL2021766, “Antiplasmodial activity of novel keto-enamine chalcone-chloroquine based hybrid pharmacophores” (Bioorg Med Chem, 2012).
# System: Plasmodium yoelii
# Test: Antimalarial activity against chloroquine-resistant Plasmodium yoelii N-67 infected Swiss mouse assessed as mean survival time at 100 mg/kg/day, po qd for 4 days
# Type: functional
# Details: not given
# Procedure, shortened: (§1)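 Swiss mice infected with P. yoelii N-67 (1 × 10⁵ parasitized RBC, day 0). Test agents were given as aqueous suspensions with a few drops of Tween 80, orally at 100 mg/kg/day, once daily on days 0–3, to groups of five. Parasitaemia was read from thin blood smears on days 4 and 6. Percent suppression was calculated from group means versus untreated controls. Survival and cure were followed to day 30.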
row,Compound,MST [days]
1,CC1=CC(/C=C/C(=O)c2ccc(Br)cc2)=CC(=C\NCCNc2ccnc3cc(Cl)ccc23)/C1=O,18
2,COc1cc(C(=O)/C=C/C2=CC(=C\NCCNc3ccnc4cc(Cl)ccc34)/C(=O)C(C)=C2)cc(OC)c1OC,17
3,CC1=CC(/C=C/C(=O)c2cccs2)=CC(=C\NCCNc2ccnc3cc(Cl)ccc23)/C1=O,16.2
4,CCC(C)C1=CC(/C=C/C(=O)c2ccccc2)=CC(=C\NCCNc2ccnc3cc(Cl)ccc23)/C1=O (stereo not drawn),14.6

# System: not listed separately
# Test: Selectivity index, ratio of CC50 for monkey Vero cells to IC50 for chloroquine-sensitive ring stage Plasmodium falciparum 3D7
# Type: functional
# Details: not given
# Procedure, shortened: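 Vero cells exposed to dilutions of test agents for 72 h; MTT read-out (modified Mosmann method); CC50 by non-linear regression. Ratio taken against the 3D7 IC50 from SYBR Green-I assay.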
row,Compound,Ratio CC50/IC50
1,CCC(C)C1=CC(/C=C/C(=O)c2ccco2)=CC(=C\Nc2ccc(Nc3ccnc4cc(Cl)ccc34)cc2)/C1=O (stereo not drawn),678.11
2,CC(C)(C)C1=CC(/C=C/C(=O)c2ccc(Cl)cc2)=CC(=C\NCCNc2ccnc3cc(Cl)ccc23)/C1=O,868.3
3,CC1=CC(/C=C/C(=O)c2ccc(O)cc2)=CC(=C\NCCCNc2ccnc3cc(Cl)ccc23)/C1=O,505.98
4,CC1=CC(/C=C/C(=O)c2ccc(Br)cc2)=CC(=C\NCCNc2ccnc3cc(Cl)ccc23)/C1=O,1114.59
5,COc1cc(C(=O)/C=C/C2=CC(=C\NCCNc3ccnc4cc(Cl)ccc34)/C(=O)C(C)=C2)cc(OC)c1OC,1392.22
6,CC1=CC(/C=C/C(=O)c2cccs2)=CC(=C\NCCNc2ccnc3cc(Cl)ccc23)/C1=O,1414.59
7,CCC(C)C1=CC(/C=C/C(=O)c2ccccc2)=CC(=C\NCCNc2ccnc3cc(Cl)ccc23)/C1=O (stereo not drawn),498.54

# System: Plasmodium yoelii
# Test: Antimalarial activity against chloroquine-resistant Plasmodium yoelii N-67 infected Swiss mouse assessed as suppression of parasitemia at 100 mg/kg/day, po qd for 4 days measured on day 6
# Type: functional
# Details: not given
# Procedure, shortened: as §1
row,Compound,inhibition in vivo at 100 mg/kg/day [%]
1,CC1=CC(/C=C/C(=O)c2ccc(Br)cc2)=CC(=C\NCCNc2ccnc3cc(Cl)ccc23)/C1=O,80.6
2,COc1cc(C(=O)/C=C/C2=CC(=C\NCCNc3ccnc4cc(Cl)ccc34)/C(=O)C(C)=C2)cc(OC)c1OC,82.1
3,CC1=CC(/C=C/C(=O)c2cccs2)=CC(=C\NCCNc2ccnc3cc(Cl)ccc23)/C1=O,82.3
4,CCC(C)C1=CC(/C=C/C(=O)c2ccccc2)=CC(=C\NCCNc2ccnc3cc(Cl)ccc23)/C1=O (stereo not drawn),83.2

# System: Plasmodium yoelii
# Test: Antimalarial activity against chloroquine-resistant Plasmodium yoelii N-67 infected Swiss mouse assessed as suppression of parasitemia at 100 mg/kg/day, po qd for 4 days measured on day 4
# Type: functional
# Details: N-67, 96 h
# Procedure, shortened: as §1
row,Compound,inhibition in vivo at 100 mg/kg/day [%]
1,CC1=CC(/C=C/C(=O)c2ccc(Br)cc2)=CC(=C\NCCNc2ccnc3cc(Cl)ccc23)/C1=O,99.7
2,COc1cc(C(=O)/C=C/C2=CC(=C\NCCNc3ccnc4cc(Cl)ccc34)/C(=O)C(C)=C2)cc(OC)c1OC,99.8
3,CC1=CC(/C=C/C(=O)c2cccs2)=CC(=C\NCCNc2ccnc3cc(Cl)ccc23)/C1=O,99.8
4,CCC(C)C1=CC(/C=C/C(=O)c2ccccc2)=CC(=C\NCCNc2ccnc3cc(Cl)ccc23)/C1=O (stereo not drawn),99.6

# System: Plasmodium yoelii
# Test: Inhibition of beta-hematin formation in Plasmodium yoelii infected Swiss mouse plasma using hemin as substrate after 16 hrs by spectrophotometry
# Type: functional
# Details: not given
# Procedure, shortened: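 Plasma taken by cardiac puncture into 2.0% citrate from male Swiss mice (15–20 g) infected with 1 × 10^5 P. yoelii RBCs, at about 50% parasitemia. Mix: 100 mM sodium acetate pH 5.1, 50 µL plasma, 100 µM hemin, compound, in triplicate, 37 °C for 16 h with shaking. Pellet washed in Tris–HCl pH 7.4 with 2.5% SDS. IC50 = 50% inhibition; three experiments in triplicate.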
row,Compound,IC50 [µg/mL]
1,CCC(C)C1=CC(/C=C/C(=O)c2ccco2)=CC(=C\Nc2ccc(Nc3ccnc4cc(Cl)ccc34)cc2)/C1=O (stereo not drawn),3.21
2,CC(C)(C)C1=CC(/C=C/C(=O)c2ccc(Cl)cc2)=CC(=C\NCCNc2ccnc3cc(Cl)ccc23)/C1=O,8.06
3,CC1=CC(/C=C/C(=O)c2ccc(O)cc2)=CC(=C\NCCCNc2ccnc3cc(Cl)ccc23)/C1=O,3.48
4,CC1=CC(/C=C/C(=O)c2ccc(Br)cc2)=CC(=C\NCCNc2ccnc3cc(Cl)ccc23)/C1=O,7.6
5,COc1cc(C(=O)/C=C/C2=CC(=C\NCCNc3ccnc4cc(Cl)ccc34)/C(=O)C(C)=C2)cc(OC)c1OC,9.61
6,CC1=CC(/C=C/C(=O)c2cccs2)=CC(=C\NCCNc2ccnc3cc(Cl)ccc23)/C1=O,3.1
7,CCC(C)C1=CC(/C=C/C(=O)c2ccccc2)=CC(=C\NCCNc2ccnc3cc(Cl)ccc23)/C1=O (stereo not drawn),3.15

# System: Plasmodium falciparum
# Test: Antimalarial activity against chloroquine-sensitive ring stage Plasmodium falciparum 3D7 after 72 hrs by SYBR Green-I assay
# Type: functional, organism-based
# Details: 3D7, 72 h
# Procedure, shortened: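 Asynchronous P. falciparum 3D7 culture (over 80% ring stages), 1.0% parasitized cell suspension at 0.8% parasitaemia, incubated with twofold serial dilutions at 37 °C, 5% CO2/air, 72 h. Lysis buffer with 1× SYBR Green-I added, 1 h at 37 °C. Fluorescence read at 485/530 nm excitation/emission. IC50 from triplicate experiments.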
row,Compound,IC50 [µg/mL]
1,CCC(C)C1=CC(/C=C/C(=O)c2ccco2)=CC(=C\Nc2ccc(Nc3ccnc4cc(Cl)ccc34)cc2)/C1=O (stereo not drawn),0.08
2,CC(C)(C)C1=CC(/C=C/C(=O)c2ccc(Cl)cc2)=CC(=C\NCCNc2ccnc3cc(Cl)ccc23)/C1=O,0.0282
3,CC1=CC(/C=C/C(=O)c2ccc(O)cc2)=CC(=C\NCCCNc2ccnc3cc(Cl)ccc23)/C1=O,0.0351
4,CC1=CC(/C=C/C(=O)c2ccc(Br)cc2)=CC(=C\NCCNc2ccnc3cc(Cl)ccc23)/C1=O,0.0188
5,COc1cc(C(=O)/C=C/C2=CC(=C\NCCNc3ccnc4cc(Cl)ccc34)/C(=O)C(C)=C2)cc(OC)c1OC,0.0107
6,CC1=CC(/C=C/C(=O)c2cccs2)=CC(=C\NCCNc2ccnc3cc(Cl)ccc23)/C1=O,0.00975
7,CCC(C)C1=CC(/C=C/C(=O)c2ccccc2)=CC(=C\NCCNc2ccnc3cc(Cl)ccc23)/C1=O (stereo not drawn),0.0136
